Assay results taken from ChEMBL document CHEMBL1143585, “Synthesis of some cryptolepine analogues, assessment of their antimalarial and cytotoxic activities, and consideration of their antimalarial mode of action” (J Med Chem, 2005).

How the values were obtained:
[1] = Ionization constant for the compound; type: physicochemical
Plasmodium falciparum [2] = assay: Normalized IC50 as product of antiplasmodial IC50 and vacuolar accumulation IC50; type: functional, organism-based
[3] = target: T1, Histidine-rich protein PFHRP-II (Plasmodium falciparum) (UniProt P05227); assay: Antiplasmodial activity as IC50 against Beta-hematin formation; type: functional
T1 sequence (whole entry): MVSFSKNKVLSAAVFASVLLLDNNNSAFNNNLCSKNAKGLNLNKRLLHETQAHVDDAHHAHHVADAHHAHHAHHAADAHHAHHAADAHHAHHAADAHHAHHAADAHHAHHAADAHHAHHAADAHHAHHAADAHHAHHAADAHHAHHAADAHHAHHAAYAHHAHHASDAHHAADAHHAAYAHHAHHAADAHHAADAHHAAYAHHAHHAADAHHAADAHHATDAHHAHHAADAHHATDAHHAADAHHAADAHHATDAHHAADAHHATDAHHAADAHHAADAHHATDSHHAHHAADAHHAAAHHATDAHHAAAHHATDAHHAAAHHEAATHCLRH
Outline: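 β-Hematin inhibition (BHIA) assay: hemin (0.4 µmol/well) in DMSO with compound at 0.25–2 (or 4) molar equivalents to hemin, in triplicate. Final DMSO was 25%. Formation started with 8 M acetate buffer pH 5.0, then 37 °C for 18 h. The centrifuged pellet was dissolved in 0.1 M NaOH and read at 405 nm. BHIA50 is the drug equivalents relative to hemin giving 50% inhibition.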

Plasmodium falciparum [4] = assay: […] accumulation into acidic parasitic food vacuole at pH=5.5; type: functional
MAC15A [5] = assay: Cytotoxicity against MAC15A mouse adenocarcinomas of the colon cells; type: functional, cell-based; conditions: Mus musculus, MAC15A
Outline: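 MTT assay. MAC15A cells were seeded at 2 × 10^3 per well and attached overnight at 37 °C, 5% CO2. Drugs were dissolved in DMSO and diluted in medium (max 0.1% DMSO), eight wells per concentration, 96 h exposure. MTT (0.5 mg/mL) was then added for 24 h. Formazan was dissolved in DMSO and read at 550 nm. Survival is relative to vehicle control; IC50 from triplicate experiments.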

Mus musculus [6] = assay: In vivo antimalarial activity of compound against Plasmodium berghei in mice (Mus musculus) at dose of 50 mg/kg treated for 4 days; type: functional
Plasmodium falciparum [7] = assay: In vitro antiplasmodial activity for Plasmodium falciparum; type: functional, organism-based; conditions: Plasmodium falciparum
Outline: (§1)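 P. falciparum K1 ring-stage cultures in human A+ erythrocytes (RPMI 1640, A+ serum, glucose), at 2.5% hematocrit and 1% parasitemia. Two-fold serial dilutions in duplicate, final DMSO ≤0.5%. Incubated 48 h at 37 °C under 93% N2/3% O2/4% CO2. Growth read as parasite lactate dehydrogenase activity (APAD/NBT, 550 nm). IC50 by linear regression; at least three separate determinations.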

MAC15A [8] = assay: Ratio of cytotoxic to that of antiplasmodial activity was determined; type: functional, Mus musculus
Mus musculus [9] = organism: Mus musculus; assay: Mean survival time taken as number of days before illness due to Plasmodium berghei in untreated mice (Mus musculus); type: functional
Outline: (§2)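 Peters' 4-day suppressive test in female BALB/c mice (18-20 g), five per group. Each mouse got 1 × 10^7 P. berghei ANKA-infected erythrocytes iv. Drug was given ip in 0.2 mL daily for 4 consecutive days. Survival time was the number of days before signs of malaria illness, compared with untreated infected controls.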

Plasmodium falciparum [10] = assay: […] accumulation into acidic parasitic food vacuole (pH=5.5) relative to Cryptolepine; type: functional
Outline: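 Calculated from each compound's spectrophotometric pKa via a pH-trapping equation, assuming food-vacuole pH 5.5 and external pH 7.4. The result is expressed relative to cryptolepine's ratio. pKa came from UV spectra (0.05 mg mL-1) in at least seven buffers of pH 5.8–13.0, plus 0.1 M NaOH and 0.1 M HCl. pKa was taken as the midpoint of the λmax absorbance plot. Two experiments per compound.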

Mus musculus [11] = assay: In vivo antimalarial activity of compound against Plasmodium berghei was determined as suppression of parasitemia in mice (Mus musculus) at 50 mg/kg treated for 4 days; type: functional
Plasmodium falciparum [12] = assay: In vitro antiplasmodial concentration against multidrug-resistant Plasmodium falciparum K1; type: functional, organism-based; outline: as §1
Mus musculus [13] = assay: Mean survival time taken as number of days before illness due to Plasmodium berghei when mice (Mus musculus) treated with 50 mg/kg dose for 4 days; type: functional; outline: as §2
Mus musculus [14] = assay: In vivo antimalarial activity of compound against Plasmodium berghei was determined as suppression of parasitaemia in mice (Mus musculus) at 10 mg/kg treated for 4 days; type: functional
Mus musculus [15] = assay: Mean survival time taken as number of days before illness due to Plasmodium berghei when mice (Mus musculus) treated with 10 mg/kg dose for 4 days; g=mice (Mus musculus) survived the test; type: functional, organism-based; design: dose 10 mg/kg; outline: as §2
Mus musculus [16] = assay: In vivo antimalarial activity of compound against Plasmodium berghei in mice (Mus musculus) at dose of 10 mg/kg treated for 4 days; type: functional
Mus musculus [17] = assay: Mean survival time taken as number of days before illness due to Plasmodium berghei when mice (Mus musculus) treated with 25 mg/kg dose for 4 days; type: functional; outline: as §2

Row | SMILES | pKa [1] | BHIA50 [3] | Vascular accumulation ratio (Plasmodium falciparum [4]) | IC50 (MAC15A [5]) [nM] | IC50 (Plasmodium falciparum [7]) [nM] | Ratio (MAC15A [8]) | Mean survival time (Mus musculus [9]) [days] | also measured
1 | C[n+]1c2ccccc2cc2[nH]c3c([N+](=O)[O-])cc([N+](=O)[O-])cc3c21.[Cl-] | 6.4 | 0.92 | 0.813 | – | – | – | – | IC50 (Plasmodium falciparum [2]): 6.5 nM
2 | C[n+]1c2ccc(F)cc2cc2[nH]c3ccccc3c21.[Cl-] | 11.2 | 1.24 | 79.41 | 4790 | 1210 | 3.96 | 5 | Parasitemia (Mus musculus [6]): 5.98%; IC50 (Plasmodium falciparum [2]): 1210 nM; Ratio (Plasmodium falciparum [10]): 1; Suppression of parasitemia (Mus musculus [11]): 55.1%; IC50 (Plasmodium falciparum [12]): 1210 nM; Mean survival time (Mus musculus [13]): 5 days
3 | C[n+]1c2cc(Cl)ccc2cc2[nH]c3ccc(Br)cc3c21.[Cl-] | – | – | – | 1140 | 37 | 30.8 | – | –
4 | C[n+]1c2cc(Cl)ccc2cc2[nH]c3ccccc3c21.[Cl-] | – | – | – | 1750 | 448 | 3.9 | – | –
5 | C[n+]1c2ccc(F)cc2cc2[nH]c3ccc(Br)cc3c21.[Cl-] | – | – | – | 1350 | 63 | 21.4 | – | –
6 | Cc1ccc2c(c1)cc1[nH]c3ccccc3c1[n+]2C.[Cl-] | – | – | – | 4110 | 419 | 9.81 | – | –
7 | C[n+]1c2ccccc2cc2[nH]c3ccccc3c21.O=S(=O)([O-])O | 11.8 | 1.64 | 79.43 | – | – | – | – | –
8 | C[n+]1c2cc(Cl)c(Cl)cc2cc2[nH]c3ccccc3c21.[Cl-] | – | – | – | 3320 | 356 | 9.33 | – | –
9 | C[n+]1c2ccc(Cl)c(Cl)c2cc2[nH]c3ccccc3c21.[Cl-] | – | – | – | 1910 | 88 | 21.7 | – | –
10 | COc1ccc2c(c1)cc1[nH]c3ccccc3c1[n+]2C.[Cl-] | 11.4 | 1.96 | 79.43 | 4310 | 950 | 4.54 | 5 | Parasitemia (Mus musculus [6]): 12.08%; IC50 (Plasmodium falciparum [2]): 950 nM; Ratio (Plasmodium falciparum [10]): 1; Suppression of parasitemia (Mus musculus [11]): 9.3%; IC50 (Plasmodium falciparum [12]): 950 nM; Mean survival time (Mus musculus [13]): 5 days
11 | CCN(CC)CCCC(C)Nc1ccnc2cc(Cl)ccc12.O=P(O)(O)O.O=P(O)(O)O (stereo not drawn) [CHLOROQUINE PHOSPHATE] | – | 1.44 | – | – | – | – | 8.56 | Suppression of parasitemia (Mus musculus [14]): 100%; Mean survival time (Mus musculus [15]): Mice survived; Parasitemia (Mus musculus [16]): 0%
12 | C[n+]1c2ccccc2cc2[nH]c3cc(Cl)ccc3c21.[I-] | – | – | – | – | – | – | 9.6 | Mean survival time (Mus musculus [17]): 14 days
